Key:
Trypanothione reductase [1] = molecular target: T1, Trypanothione reductase (Trypanosoma brucei brucei, UniProt P39051); assay: Inhibition of recombinant trypanothione reductase from Trypanosoma brucei brucei S427 by DTNB-coupled spectrophotometric assay
Method in brief: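 Recombinant T. brucei brucei S427 TryR tested in a nonenzymatically coupled spectrophotometric assay, where DTNB reduction to TNB is followed as A412 increase. IC50 is the mean of independent duplicates (at least two replicates).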

[2] = tested on: Trypanosoma brucei brucei; assay: Antitrypanosomal activity against blood stream form Trypanosoma brucei brucei by resazurin fluorescence-based viability assay; assay type: functional, organism-based
Method in brief: (§1)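 Bloodstream-form T. b. brucei parasites and MRC5 cells were assayed in resazurin fluorescence-based viability tests. […] Pentamidine served as the positive control in all T. brucei plates.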

MRC5 = assay: Cytotoxicity against human MRC5 cells by resazurin fluorescence-based viability assay; assay type: cell-based; method in brief: as §1
Trypanothione reductase [3] = molecular target: Trypanothione reductase (Trypanosoma cruzi, UniProt P28593); assay: Inhibition of trypanothione reductase from Trypanosoma cruzi by DTNB-coupled spectrophotometric assay
Trypanothione reductase [4] = molecular target: T1, Trypanothione reductase; assay: Competitive inhibition of recombinant trypanothione reductase from Trypanosoma brucei brucei S427 by Lineweaver burk method
Trypanothione reductase [5] = molecular target: T1, Trypanothione reductase; assay: Mixed type inhibition of recombinant trypanothione reductase from Trypanosoma brucei brucei S427 by Lineweaver burk method

T1 sequence (P39051 whole entry): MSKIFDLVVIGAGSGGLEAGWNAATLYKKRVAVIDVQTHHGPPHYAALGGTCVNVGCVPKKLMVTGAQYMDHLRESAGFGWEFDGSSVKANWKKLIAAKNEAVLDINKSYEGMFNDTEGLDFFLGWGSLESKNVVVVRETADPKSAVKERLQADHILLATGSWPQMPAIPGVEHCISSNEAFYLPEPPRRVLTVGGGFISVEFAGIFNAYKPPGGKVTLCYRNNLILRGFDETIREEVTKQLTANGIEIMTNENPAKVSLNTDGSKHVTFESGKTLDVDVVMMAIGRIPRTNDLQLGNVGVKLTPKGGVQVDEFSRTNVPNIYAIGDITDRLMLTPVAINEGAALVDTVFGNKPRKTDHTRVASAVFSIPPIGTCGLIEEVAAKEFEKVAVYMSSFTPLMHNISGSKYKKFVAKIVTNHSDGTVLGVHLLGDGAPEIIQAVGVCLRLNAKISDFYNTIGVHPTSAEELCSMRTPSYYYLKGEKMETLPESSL
Trypanothione reductase (Trypanosoma cruzi, UniProt P28593), sequence (P28593 whole entry): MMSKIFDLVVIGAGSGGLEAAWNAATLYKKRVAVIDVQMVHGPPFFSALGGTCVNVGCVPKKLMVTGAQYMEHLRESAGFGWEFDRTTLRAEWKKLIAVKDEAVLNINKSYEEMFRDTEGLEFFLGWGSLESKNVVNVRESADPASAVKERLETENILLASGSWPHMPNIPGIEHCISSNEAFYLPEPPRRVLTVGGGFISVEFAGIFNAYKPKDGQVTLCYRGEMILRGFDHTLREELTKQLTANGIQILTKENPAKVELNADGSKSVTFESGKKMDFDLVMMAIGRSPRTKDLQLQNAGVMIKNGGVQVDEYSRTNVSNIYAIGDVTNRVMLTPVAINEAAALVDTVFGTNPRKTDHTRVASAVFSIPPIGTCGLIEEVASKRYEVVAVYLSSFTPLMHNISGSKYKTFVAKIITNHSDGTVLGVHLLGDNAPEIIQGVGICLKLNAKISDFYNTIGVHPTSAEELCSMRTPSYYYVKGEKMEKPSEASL

| SMILES | IC50 (Trypanothione reductase [1]) [nM] | further results |
| --- | --- | --- |
| CC1=Nc2ccc(-c3ccncc3)cc2C(c2ccccc2)N1CCN1CCCCC1 (stereo not drawn) | 4400 |  |
| CC1=Nc2ccc(-c3ccsc3)cc2C(c2ccccc2)N1CCN1CCCCC1 (stereo not drawn) | 790 |  |
| CC1=Nc2ccc(Cl)cc2C(c2cccc(F)c2)N1CCN1CCCCC1 (stereo not drawn) | 900 | EC50 [2]: 2000 nM; EC50 (MRC5): 10000 nM |
| COc1cccc(C2c3cc(Cl)ccc3N=C(C)N2CCN2CCCCC2)c1 (stereo not drawn) | 28000 |  |
| CC1=Nc2ccc(Cl)cc2C(c2cccc(Cl)c2)N1CCN1CCCCC1 (stereo not drawn) | 1200 |  |
| CCC1=Nc2ccc(Br)cc2C(c2ccccc2)N1CC(=O)OC (racemic) | 23000 |  |
| CC1=Nc2ccc(Br)cc2C(c2ccccc2)N1CC(=O)O (racemic) | 37000 |  |
| CC1=Nc2ccc(Br)cc2C(c2ccccc2)N1CC(=O)NN (racemic) | 15000 |  |
| COC(=O)CN1C(CN2CCOCC2)=Nc2ccc(Br)cc2C1c1ccccc1 (racemic) | 89000 |  |
| COC(=O)CN1C(C)=Nc2ccc(C)cc2C1c1ccccc1 (racemic) | 67000 | IC50 (Trypanothione reductase [3]): 38000 nM |
| COC(=O)CN1C(CCN2CCOCC2)=Nc2ccc(Br)cc2C1c1ccccc1 (racemic) | 93000 |  |
| COC(=O)CN1C(c2ccccc2)=Nc2ccc(C)cc2C1c1ccccc1 (racemic) | > 100000 |  |
| COC(=O)CN1C(c2cc(OC)c(OC)c(OC)c2)=Nc2ccc(C)cc2C1c1ccccc1 (racemic) | > 100000 |  |
| CC1=Nc2ccc(Cl)cc2C(c2ccccc2)N1Cc1ccccc1 (racemic) | 930 | EC50 [2]: 13000 nM; EC50 (MRC5): 46000 nM |
| CC1=Nc2ccc(Cl)cc2C(c2ccccc2)N1CCc1ccccc1 (racemic) | 2000 |  |
| COc1ccccc1CN1C(C)=Nc2ccc(Cl)cc2C1c1ccccc1 (racemic) | 1100 |  |
| CC1=Nc2ccc(Cl)cc2C(c2ccccc2)N1Cc1ccccc1F (racemic) | 940 | EC50 [2]: 14000 nM; EC50 (MRC5): 36000 nM |
| CC1=Nc2ccc(Cl)cc2C(c2ccccc2)N1Cc1cccc(Cl)c1 (racemic) | 3500 |  |
| CC1=Nc2ccc(Cl)cc2C(c2ccccc2)N1Cc1cccc(C(F)(F)F)c1 (racemic) | 1500 |  |
| CC1=Nc2ccc(Cl)cc2C(c2ccccc2)N1Cc1cccc(N(C)C)c1 (racemic) | 810 | EC50 [2]: 6400 nM; EC50 (MRC5): 27000 nM |
| CC1=Nc2ccc(Cl)cc2C(c2ccccc2)N1Cc1ccc(C)cc1 (racemic) | 1300 |  |
| CC1=Nc2ccc(Cl)cc2C(c2ccccc2)N1Cc1ccc(Cl)cc1 (racemic) | 2200 |  |
| CC1=Nc2ccc(Cl)cc2C(c2ccccc2)N1Cc1ccc(C(F)(F)F)cc1 (racemic) | 2200 |  |
| CCN1C(C)=Nc2ccc(Cl)cc2C1c1ccccc1 (racemic) | 1200 |  |
| CC1=Nc2ccc(Cl)cc2C(c2ccccc2)N1CCN1CCCCC1 (racemic) | 1800 | EC50 [2]: 1300 nM; EC50 (MRC5): 14000 nM |
| CC1=Nc2ccc(Cl)cc2C(c2ccccc2)N1CCN1CCOCC1 (racemic) | 2800 |  |

| SMILES | IC50 (Trypanothione reductase [1]) [nM] | further results |
| --- | --- | --- |
| CC1=Nc2ccc(Cl)cc2C(c2ccccc2)N1CCN1CCN(C)CC1 (racemic) | 930 | EC50 (MRC5): 4600 nM; Ki (Trypanothione reductase [4]): 320 nM |
| CC1=Nc2ccc(Cl)cc2C(c2ccccc2)N1CCN(C)C (racemic) | 3500 |  |
| CC1=Nc2ccc(Cl)cc2C(c2ccccc2)N1CCCN(C)C (racemic) | 1000 | EC50 (MRC5): 2700 nM |
| CNCCN1C(C)=Nc2ccc(Cl)cc2C1c1ccccc1 (racemic) | 2000 |  |
| CC1=Nc2ccc(Cl)cc2C(c2ccccc2)N1CCO (racemic) | 1700 |  |
| CC1=Nc2ccc(Cl)cc2C(c2ccccc2)N1CCNC(=O)OC(C)(C)C (racemic) | 2600 |  |
| CC(=O)NCCN1C(C)=Nc2ccc(Cl)cc2C1c1ccccc1 (racemic) | 2100 |  |
| CC1=Nc2ccc(Cl)cc2C(c2ccccc2)N1CCNC(=O)C1CC1 (racemic) | 2300 |  |
| O=C1CN2C(=Nc3ccc(Br)cc3C2c2ccccc2)CN1 (racemic) | 37000 |  |
| O=C1CN2C(=Nc3ccc(Br)cc3C2c2ccccc2)CCN1 (racemic) | 39000 |  |
| COC(=O)CN1C(C)=Nc2ccc(Cl)cc2C1c1ccccc1 (racemic) | 9400 |  |
| COC(=O)CN1C(C)=Nc2ccc(Br)cc2C1c1ccccc1Cl (racemic) | > 100000 |  |
| CCOC(=O)CN1C(C)=Nc2ccc(Br)cc2C1c1ccccc1 (racemic) | 12000 |  |
| CC1=Nc2ccc(Cl)cc2C(c2ccccc2)N1CCNC(=O)c1ccccc1 (racemic) | 1700 |  |
| CC1=Nc2ccc(Cl)cc2C(c2ccccc2)N1CCNC(=O)c1ccco1 (racemic) | 860 | Ki (Trypanothione reductase [5]): 2270 nM; EC50 [2]: 19000 nM; EC50 (MRC5): 22000 nM; Ki (Trypanothione reductase [4]): 440 nM |
| CC1=Nc2ccc(Cl)cc2C(c2ccccc2)N1CCNC(=O)Cc1ccccc1 (racemic) | 1800 |  |
| COCC(=O)NCCN1C(C)=Nc2ccc(Cl)cc2C1c1ccccc1 (racemic) | 1300 |  |
| CC1=Nc2ccc(Cl)cc2C(c2ccccc2)N1CCNC(=O)CN(C)C (racemic) | 810 | EC50 [2]: 13000 nM; EC50 (MRC5): 12000 nM |
| CC1=Nc2ccc(Cl)cc2C(c2ccccc2)N1CCN1CCN(C(=O)OC(C)(C)C)CC1 (racemic) | 1500 |  |
| CC(=O)N1CCN(CCN2C(C)=Nc3ccc(Cl)cc3C2c2ccccc2)CC1 (racemic) | 1700 |  |
| CC1=Nc2ccc(Cl)cc2C(c2ccccc2)N1CCN1CCN(C(=O)C2CC2)CC1 (racemic) | 1500 |  |
| CC1=Nc2ccc(Cl)cc2C(c2ccccc2)N1CCN1CCN(C(=O)c2ccccc2)CC1 (racemic) | 1600 |  |
| CC1=Nc2ccc(Cl)cc2C(c2ccccc2)N1CCN1CCN(C(=O)c2ccco2)CC1 (racemic) | 420 | EC50 [2]: 10000 nM; EC50 (MRC5): 23000 nM |
| CC1=Nc2ccc(Cl)cc2C(c2ccccc2)N1CCN1CCN(C(=O)Cc2ccccc2)CC1 (racemic) | 2000 |  |
| COCC(=O)N1CCN(CCN2C(C)=Nc3ccc(Cl)cc3C2c2ccccc2)CC1 (racemic) | 1600 |  |
| CC1=Nc2ccc(Cl)cc2C(c2ccccc2)N1CCN1CCN(C(=O)CN(C)C)CC1 (racemic) | 370 | Ki (Trypanothione reductase [5]): 1780 nM; EC50 [2]: 5600 nM; EC50 (MRC5): 6000 nM; Ki (Trypanothione reductase [4]): 270 nM |

| SMILES | IC50 (Trypanothione reductase [1]) [nM] | further results |
| --- | --- | --- |
| CC1=Nc2ccccc2C(c2ccccc2)N1CCN1CCCCC1 (racemic) | 780 | EC50 [2]: 12000 nM; EC50 (MRC5): 23000 nM |
| CC1=Nc2ccc(Br)cc2C(c2ccccc2)N1CCN1CCCCC1 (racemic) | 790 | EC50 [2]: 440 nM; EC50 (MRC5): 8400 nM |
| CC1=Nc2ccc(-c3ccco3)cc2C(c2ccccc2)N1CCN1CCCCC1 (racemic) | 1300 |  |
| CC1=Nc2ccc(I)cc2C(c2ccccc2)N1CCN1CCCCC1 (racemic) | 350 | EC50 [2]: 550 nM; EC50 (MRC5): 6800 nM |
| CC1=Nc2ccc(-c3ccccc3)cc2C(c2ccccc2)N1CCN1CCCCC1 (racemic) | 7300 | EC50 [2]: 750 nM; EC50 (MRC5): 3400 nM |
| CC1=Nc2ccc(-c3cccc4ccccc34)cc2C(c2ccccc2)N1CCN1CCCCC1 (racemic) | 8000 |  |
| CC1=Nc2ccc(-c3cc4ccccc4o3)cc2C(c2ccccc2)N1CCN1CCCCC1 (racemic) | 8500 |  |
| CC1=Nc2c(-c3ccccc3)cc(Cl)cc2C(c2ccccc2)N1CCCN(C)C (racemic) | 24000 |  |
| CC1=Nc2ccc(Cl)cc2C(c2ccc(C)cc2)N1CCCN(C)C (racemic) | 230 | Ki (Trypanothione reductase [5]): 1460 nM; EC50 [2]: 730 nM; EC50 (MRC5): 1900 nM; Ki (Trypanothione reductase [4]): 190 nM |
| CC1=Nc2ccc(Cl)cc2C(c2ccc(Cl)c(Cl)c2)N1CCN1CCCCC1 (racemic) | 1300 |  |
| CC1=Nc2ccc(Cl)cc2C(c2ccc(C(C)(C)C)cc2)N1CCN1CCCCC1 (racemic) | 7900 |  |
| CC1=Nc2ccc(Cl)cc2C(C2CCCCC2)N1CCN1CCCCC1 (racemic) | 27000 |  |
| CC1=Nc2ccc(Cl)cc2C(O)(c2ccc(F)cc2)N1CCN1CCCCC1 (racemic) | 8300 |  |
| COc1ccc(C2(O)c3cc(Cl)ccc3N=C(C)N2CCN2CCCCC2)cc1 (racemic) | 4900 |  |
| CC1=Nc2ccc(Cl)cc2C(O)(c2ccc(C)cc2)N1CCN1CCCCC1 (racemic) | 710 | EC50 [2]: 1500 nM; EC50 (MRC5): 5700 nM |
| CC1=Nc2ccc(Cl)cc2C(c2ccc(Cl)cc2)N1CCN1CCCCC1 (racemic) | 730 |  |
| CC1=Nc2ccc(Cl)cc2C(c2ccc(F)cc2)N1CCN1CCCCC1 (racemic) | 4900 |  |
| COc1ccc(C2c3cc(Cl)ccc3N=C(C)N2CCN2CCCCC2)cc1 (racemic) | 1500 |  |
| CC1=Nc2ccc(Cl)cc2C(c2ccc(C)cc2)N1CCN1CCCCC1 (racemic) | 590 | EC50 [2]: 1400 nM; EC50 (MRC5): 5000 nM |
| CC1=Nc2ccc(Cl)cc2C(c2cccc(C)c2)N1CCN1CCCCC1 (racemic) | 4600 |  |
| CC1=Nc2ccc(Cl)cc2C(c2ccc(C)c(C)c2)N1CCN1CCCCC1 (racemic) | 6800 |  |
| CC1=Nc2ccc(Cl)cc2C(Cc2ccccc2)N1CCN1CCCCC1 (racemic) | 50000 |  |
| CC1=Nc2ccc(Cl)cc2C(c2ccc(O)cc2)N1CCN1CCCCC1 (racemic) | 20000 |  |
| CC1=Nc2ccc(Cl)cc2C(c2cccc(O)c2)N1CCN1CCCCC1 (racemic) | 1600 |  |

Reference: ChEMBL document CHEMBL1833819, “Dihydroquinazolines as a novel class of Trypanosoma brucei trypanothione reductase inhibitors: discovery, synthesis, and characterization of their binding mode by protein crystallography” (J Med Chem, 2011)
